In the library only some 2.1% were active in any assay of this set; here they are far more common.
M1 antag – antagonists of human M1 muscarinic receptor; inhibition, % at 3 µM; CHO-K1 hM1, Fluo-8 calcium fluorescence, ACh EC80 antagonist; AID 588852; actives 1.3% (n = 360,000);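 active means percent inhibition above its own plate's cutoff, namely the mean of that plate's compound wells plus 3 SD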;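 further: peak over basal fluorescence ratio during 140 s after agonist addition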
M5 ag – CHRM5 agonism in calcium assay; P08912; activation, % at 3 µM; actives 0.19% (n = 360,000); AID 624037; CHO-K1 hM5 cells, Fluo-8 calcium fluorescence; 0% DMSO wells, 100% maximal acetylcholine response;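 active means activation above the run's mean over test compounds plus 3 SD, cut at about 23% in these data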;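 further: signal is peak over basal fluorescence ratio across the kinetic read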
Target sequence (P08912 whole entry, looked up): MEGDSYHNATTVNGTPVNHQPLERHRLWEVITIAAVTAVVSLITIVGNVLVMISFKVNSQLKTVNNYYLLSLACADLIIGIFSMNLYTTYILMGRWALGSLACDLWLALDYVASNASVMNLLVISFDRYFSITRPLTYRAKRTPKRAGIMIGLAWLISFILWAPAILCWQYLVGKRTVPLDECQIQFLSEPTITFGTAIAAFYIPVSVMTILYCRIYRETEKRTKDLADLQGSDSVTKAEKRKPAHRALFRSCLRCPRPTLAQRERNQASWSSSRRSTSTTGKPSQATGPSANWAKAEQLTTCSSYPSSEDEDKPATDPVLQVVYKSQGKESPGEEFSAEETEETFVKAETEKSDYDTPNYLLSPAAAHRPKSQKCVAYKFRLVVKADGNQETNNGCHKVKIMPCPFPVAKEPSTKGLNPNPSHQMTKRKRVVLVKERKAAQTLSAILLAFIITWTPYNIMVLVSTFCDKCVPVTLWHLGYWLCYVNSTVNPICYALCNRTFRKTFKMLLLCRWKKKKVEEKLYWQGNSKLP
CHRM1 agonist – human M1 muscarinic receptor agonism; CHO-K1 hM1, Fluo-8 calcium fluorescence, agonist mode; 0% DMSO, 100% acetylcholine EC100; activation, % at 3 µM; actives 0.33% (n = 360,000); AID 588814;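 active means activation above the run's mean compound activation plus 3 SD, cut at about 16% in these data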;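 further: peak over basal fluorescence ratio within a 140 s kinetic read after compound addition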
M1 PAM – positive allosteric modulators of human M1 muscarinic receptor; P11229; CHO-K1 hM1, Fluo-8 calcium fluorescence, ACh EC20; 0% = ACh EC20, 100% = maximal ACh; activation, % at 3 µM; actives 0.088% (n = 360,000); in the data active means activation above about 19%, passing the limit was not always enough
M5 antag – antagonists of human muscarinic M5 receptor (CHRM5); P08912; CHO-hM5 cells, Fluo-8 calcium fluorescence, ACh EC80; inhibition, % at 3 µM; actives 0.59% (n = 360,000); AID 624040;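 active means inhibition above a per-plate cutoff, the mean of that plate's test compounds plus 3 SD, cut at about 27% in these data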
CHRM5 PAM – positive allosteric modulators of human muscarinic M5 receptor; AID 624038; actives 0.3% (n = 360,000); activation, % at 3 µM; P08912; CHO-K1 hM5, Fluo-8 calcium, ACh EC20 PAM; 0% = ACh EC20, 100% = ACh EC100;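 active means activation above the run cutoff, the mean activation of all test compounds plus 3 SD, cut at about 18% in these data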
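Probe or stimulus: acetylcholine, EC20 level; Assay system: human M5 receptor in CHO-K1 cells; Schedule: compound preincubation 140 s before EC20 acetylcholine addition; Technique: intracellular calcium via Fluo-8 fluorescence; Dosing: single-point, 3 µM nominal; Read-out basis: percent activation from peak-over-basal fluorescence ratio, scaled EC20-to-EC100 acetylcholine; Repeats: one well per compound, no replicates.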
Of the large screens only hits and unclear results are named; the others gave an inactive call.

O=C(O)c1ccccc1C(=O)Nc1ccc(Br)c(C(F)(F)F)c1	none
CCCNNC(=O)C(O)(c1ccccc1)c1ccccc1	none
C#CCOC(=O)CCCC(=O)NCCCCCCCC	CHRM5 PAM 27.0
CCCCc1ccc(NC(=O)N[C@@H](C)C(=O)O)cc1	none
O=c1c2ccccc2sn1-c1ccc(F)cc1	none
COC(=O)c1ccc(C(=O)OC)c(NC(=S)N2CCC(N3CCCCC3)CC2)c1	none
COC(=O)CCCCC1SCC2NC(=O)NC21 (configuration not stated)	CHRM5 PAM 23
COc1ccccc1NC(=O)Nc1ccnn1C1CCN(C(=O)c2cscn2)CC1	none
Cc1[nH]c2ccccc2c1/C=N/NC(=O)c1cccc(S(=O)(=O)Nc2cccc(C(F)(F)F)c2)c1	none
CCOC(=O)N1CCC(NCCNC(=O)c2ccco2)CC1	none
Cc1ccc(C(=O)N2CCN=C2SCc2ccc([N+](=O)[O-])cc2)cc1	none
CCN1CCN(CCNC(=O)c2ccc(/C=C3/Sc4ccccc4N(Cc4cccc(Cl)c4)C3=O)cc2)CC1	M1 antag 57
CCC(c1nnnn1Cc1ccccc1)N1CCN(C/C=C/c2ccccc2)CC1 (configuration not stated)	none
CON(C)C(=O)CC1(CN(Cc2ccccc2)C(=O)OC(C)(C)C)CCCCC1	none
CC(C)CC(NC(=O)c1ccc(Cl)cc1Cl)C(=O)O (configuration not stated)	CHRM5 PAM 19
O=C(COC(=O)C1CCC(=O)N1)Nc1ccccc1Br (configuration not stated)	CHRM5 PAM 21
CCN1C(=O)S/C(=C/c2c(OCc3ccc(C(=O)O)cc3)ccc3ccccc23)C1=O	CHRM1 agonist 29.1
O=C(NCc1ccncc1)Nc1ccccc1	none
O=C(COC(=O)C1CC1)Nc1cccc(Cl)c1	none
O=C(Nc1ccc(F)cc1)c1cc(S(=O)(=O)Nc2ccc(F)cc2)cs1	M5 antag 32
NC(=O)C1CC(=O)N(c2ccc(OCc3ccc(Cl)cc3Cl)cc2)C1 (configuration not stated)	none
CC1(C(O)(C#CC[N+]2(C)CCCCC2)c2ccccc2)CCCC1 (configuration not stated)	M1 antag 71.8, M5 antag 99.5
CCCNC(=S)NC1CCCC1	M1 antag 38
CCCCN1C(=O)/C(=C/C=C2/CC(C)(C)CN2C)SC1=S	M1 antag 36, M5 ag 47, CHRM1 agonist 31, M5 antag 36
O=C(c1ccc(=O)n(Cc2ccccc2)n1)N1CCN(C/C=C/c2ccccc2)CC1	M1 antag 41
O=C(Nc1cccnc1)c1cc(Br)c(Br)s1	M5 ag 26
O=c1[nH]c2ccccc2nc1NCCN1CCOCC1	none
Cc1cccc(C)c1NS(=O)(=O)c1ccc2c(c1)NC(=O)CO2	CHRM5 PAM 19.2
CN(C(=O)COC(=O)C1=COCCO1)C1(C#N)CCCCC1	none
CCOc1ccccc1N1CCN(CC(O)COC2CCCc3ccccc32)CC1 (configuration not stated)	M1 antag 47.5
CC1(C)C(=O)Nc2ccccc2N1C(=O)COC(=O)c1ccc(Cl)c(S(=O)(=O)NCc2ccccc2)c1	M1 antag 30
O=C(CSc1ccc(S(=O)(=O)N2CCOCC2)cn1)Nc1ccc(F)c(F)c1	M1 antag 38.8
Cc1ccc(C)c(C(=O)CCC(=O)Nc2ccc(F)cc2)c1	none
c1ccc(OCc2nn3c(-c4ccccn4)nnc3s2)cc1	none
Cc1onc(-c2ccccc2)c1C(O)c1ccc(F)cc1 (configuration not stated)	M1 antag 42
Cc1nc2ccc(NS(=O)(=O)c3ccc4c(c3)OCCO4)cc2s1	M1 antag 31.2
CCCCn1nnnc1C1(C)CCC(=O)N1CCOc1ccccc1 (configuration not stated)	none (no result: M1 antag, CHRM1 agonist, M1 PAM)

High-throughput results from PubChem BioAssay.
